# Laboratory results as given in ChEMBL document CHEMBL3351600, “Sulfur, selenium and tellurium pseudopeptides: synthesis and biological evaluation” (Bioorg Med Chem, 2014).
# Experiments:
# [1] = Growth inhibition of human UACC62 cells after 48 hrs; format: functional; settings: UACC-62, 48 h
# Procedure, shortened: (§1)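 Run by the NCI 58-cell-line screen under its standard cytotoxicity protocol. Compounds were first tested at a single dose, then at five doses. Cells were exposed to compound for 48 h.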
# [2] = Lipophilicity, log K of the compound by HPLC analysis
# [3] = Growth inhibition of human HCT15 cells after 48 hrs; format: functional; settings: HCT-15, 48 h
# Procedure, shortened: (§2)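 NCI-60 human tumour cell line panel screen run at the US National Cancer Institute under its standard cytotoxicity protocol. It covers leukaemia, NSCLC, colon, CNS, melanoma, ovarian, renal, prostate and breast lines. An initial single-dose test was followed by five-dose testing with 48 h compound exposure.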
# [4] = system: HL-60(TB); assay: Growth inhibition of human HL-60(TB) cells after 48 hrs; format: functional; settings: HL-60, 48 h; procedure, shortened: as §2
# [5] = Growth inhibition of human COLO205 cells after 48 hrs; format: functional; settings: COLO 205, 48 h; procedure, shortened: as §2
# [6] = system: SN12C; assay: Growth inhibition of human SN12C cells after 48 hrs; format: functional; procedure, shortened: as §1
# [7] = Growth inhibition of human UACC257 cells after 48 hrs; format: functional; settings: UACC-257, 48 h; procedure, shortened: as §1
# [8] = system: NCI-H460; assay: Growth inhibition of human NCI-H460 cells after 48 hrs; format: functional; settings: NCI-H460, 48 h; procedure, shortened: as §2
# [9] = Cytotoxicity against human fibroblasts assessed as cell viability after 24 hrs incubation by MTT assay; format: cell-based; settings: Fibroblast
# Procedure, shortened: (§3)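 Cell lines came from DSMZ; primary human fibroblasts served as non-cancer controls. Cells were grown in medium with 10% FCS, seeded at 50,000 cells/ml, and grown 2 days at 37 °C, 10% CO2. Serial dilutions were then added for 24 h. MTT (final 0.5 mg/ml) was added for 2 h. Formazan was pelleted, PBS-washed, dissolved in isopropanol/0.4% HCl and read at 590 nm. Two parallel experiments were run. IC50 was taken as the concentration giving 50% of untreated-control absorbance.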
# [10] = system: A549; assay: Growth inhibition of human A549/ATCC cells after 48 hrs; format: functional; settings: A549, 48 h; procedure, shortened: as §2
# [11] = Growth inhibition of human HCT116 cells after 48 hrs; format: functional; settings: HCT-116, 48 h; procedure, shortened: as §2
# [12] = system: IGROV-1; assay: Growth inhibition of human IGROV1 cells after 48 hrs; format: functional; settings: IGROV-1, 48 h; procedure, shortened: as §2
# [13] = system: M14; assay: Growth inhibition of human M14 cells after 48 hrs; format: functional; settings: M14, 48 h; procedure, shortened: as §2
# [14] = system: NCI-H522; assay: Growth inhibition of human NCI-H522 cells after 48 hrs; format: functional; settings: NCI-H522, 48 h; procedure, shortened: as §2
# [15] = system: Pseudomonas aeruginosa; assay: Antimicrobial activity against Pseudomonas aeruginosa assessed as inhibition at 20 ug/6 mm disk after 1 to 2 days by agar diffusion assay; format: functional
# Procedure, shortened: (§4)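 Standard agar diffusion: 6-mm paper disks loaded with 20 µg of compound were placed on inoculated plates. Inhibition-zone diameter (mm) was read after 1 and 2 days of growth.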
# [16] = Growth inhibition of human OVCAR3 cells after 48 hrs; format: functional; settings: OVCAR-3, 48 h; procedure, shortened: as §2
# [17] = system: HOP-62; assay: Growth inhibition of human HOP62 cells after 48 hrs; format: functional; settings: HOP-62, 48 h; procedure, shortened: as §2
# [18] = system: A-431; assay: Cytotoxicity against human A431 cells assessed as cell viability after 24 hrs incubation by MTT assay; format: functional, cell-based; settings: A-431, 24 h; procedure, shortened: as §3
# [19] = system: K562; assay: Growth inhibition of human K562 cells after 48 hrs; format: functional; settings: K562, 48 h; procedure, shortened: as §2
# [20] = system: Aspergillus niger; assay: Antimicrobial activity against Aspergillus niger assessed as inhibition at 20 ug/6 mm disk after 1 to 2 days by agar diffusion assay; format: functional; procedure, shortened: as §4
# [21] = system: MDA-MB-231; assay: Growth inhibition of human MDA-MB-231 cells after 48 hrs; format: functional; settings: MDA-MB-231, 48 h; procedure, shortened: as §2
# [22] = Growth inhibition of human PC3 cells after 48 hrs; format: functional; settings: PC-3, 48 h; procedure, shortened: as §2
# [23] = system: NCI-H23; assay: Growth inhibition of human NCI-H23 cells after 48 hrs; format: functional; settings: NCI-H23, 48 h; procedure, shortened: as §2
# [24] = system: SW-620; assay: Growth inhibition of human SW620 cells after 48 hrs; format: functional; settings: SW-620, 48 h; procedure, shortened: as §1
# [25] = Growth inhibition of human OVCAR5 cells after 48 hrs; format: functional; settings: OVCAR-5, 48 h; procedure, shortened: as §2
# [26] = system: Mycolicibacterium phlei; assay: Antimicrobial activity against Mycobacterium phlei assessed as inhibition at 20 ug/6 mm disk after 1 to 2 days by agar diffusion assay; format: functional; procedure, shortened: as §4
# [27] = system: NCI-H322M; assay: Growth inhibition of human NCI-H322M cells after 48 hrs; format: functional; procedure, shortened: as §2
# [28] = system: Candida albicans; assay: Antimicrobial activity against Candida albicans assessed as inhibition at 20 ug/6 mm disk after 1 to 2 days by agar diffusion assay; format: functional; procedure, shortened: as §4
# [29] = system: Micrococcus luteus; assay: Antimicrobial activity against Micrococcus luteus assessed as inhibition at 20 ug/6 mm disk after 1 to 2 days by agar diffusion assay; format: functional; procedure, shortened: as §4
# [30] = system: Klebsiella pneumoniae; assay: Antimicrobial activity against Klebsiella pneumoniae assessed as inhibition at 20 ug/6 mm disk after 1 to 2 days by agar diffusion assay; format: functional; procedure, shortened: as §4
# [31] = system: U-251; assay: Growth inhibition of human U251 cells after 48 hrs; format: functional; settings: U-251, 48 h; procedure, shortened: as §1
# [32] = system: TK-10; assay: Growth inhibition of human TK10 cells after 48 hrs; format: functional; settings: TK-10, 48 h; procedure, shortened: as §1
# [33] = system: SK-MEL-2; assay: Growth inhibition of human SK-MEL-2 cells after 48 hrs; format: functional; settings: SK-MEL-2, 48 h; procedure, shortened: as §2
# [34] = read-out: pLC50 (the source's name) (converted)
compound,measurement,setting,value
CC1=C(SCCC(=O)OCC(=O)NCCC[Te]c2ccccc2)C(=O)c2ccccc2C1=O,GI50,[1],1.86 µM
same,CC50,[1]; [34],13.5 µM
same,TGI,[1]; read-out: pTGI (converted),4.57 µM
same,log K,[2],-0.56
same,GI50,[3],2.57 µM
same,CC50,[3]; [34],77.6 µM
same,TGI,[3]; read-out: pTGI (converted),12 µM
same,GI50,[4],2.57 µM
same,CC50,[4]; [34],> 100 µM
same,TGI,[4]; read-out: pTGI (converted),7.24 µM
same,Retention_time,,0.928 min
same,GI50,[5],1.91 µM
same,CC50,[5]; [34],8.91 µM
same,TGI,[5]; read-out: pTGI (converted),4.17 µM
same,GI50,[6],1.86 µM
same,LC50,[6],31.6 µM
same,TGI,[6]; read-out: pTGI (converted),6.17 µM
same,GI50,[7],2.75 µM
same,CC50,[7]; [34],32.4 µM
same,TGI,[7]; read-out: pTGI (converted),7.94 µM
same,GI50,[8],1.32 µM
same,CC50,[8]; [34],51.3 µM
same,TGI,[8]; read-out: pTGI (converted),4.17 µM
same,IC50,[9],13 µM
same,GI50,[10],1.29 µM
same,CC50,[10]; [34],> 100 µM
same,TGI,[10]; read-out: pTGI (converted),3.63 µM
same,GI50,[11],1.66 µM
same,CC50,[11]; [34],11.5 µM
same,TGI,[11]; read-out: pTGI (converted),4.17 µM
same,GI50,[12],2.14 µM
same,CC50,[12]; [34],35.5 µM
same,TGI,[12]; read-out: pTGI (converted),6.46 µM
same,GI50,[13],2.04 µM
same,CC50,[13]; [34],17 µM
same,TGI,[13]; read-out: pTGI (converted),5.13 µM
same,GI50,[14],2.51 µM
same,CC50,[14]; [34],47.9 µM
same,TGI,[14]; read-out: pTGI (converted),10.2 µM
same,diameter of the inhibition zone (DIZ),[15],12 mm
same,GI50,[16],2.63 µM
same,CC50,[16]; [34],15.5 µM
same,TGI,[16]; read-out: pTGI (converted),5.5 µM
same,GI50,[17],1.91 µM
same,CC50,[17]; [34],23.4 µM
same,TGI,[17]; read-out: pTGI (converted),5.5 µM
same,IC50,[18],1 µM
same,GI50,[19],3.55 µM
same,CC50,[19]; [34],> 100 µM
same,TGI,[19]; read-out: pTGI (converted),34.7 µM
same,diameter of the inhibition zone (DIZ),[20],19 mm
same,GI50,[21],1.86 µM
same,LC50,[21],9.55 µM
same,TGI,[21]; read-out: pTGI (converted),4.27 µM
same,GI50,[22],2.4 µM
same,LC50,[22],42.7 µM
same,TGI,[22]; read-out: pTGI (converted),12 µM
same,GI50,[23],2.29 µM
same,CC50,[23]; [34],44.7 µM
same,TGI,[23]; read-out: pTGI (converted),7.41 µM
same,GI50,[24],3.98 µM
same,CC50,[24]; [34],60.3 µM
same,TGI,[24]; read-out: pTGI (converted),17 µM
same,GI50,[25],2.75 µM
same,LC50,[25],38 µM
same,TGI,[25]; read-out: pTGI (converted),8.51 µM
same,diameter of the inhibition zone (DIZ),[26],16 mm
same,GI50,[27],2.88 µM
same,CC50,[27]; [34],83.2 µM
same,TGI,[27]; read-out: pTGI (converted),12.6 µM
same,diameter of the inhibition zone (DIZ),[28],0 mm
same,diameter of the inhibition zone (DIZ),[29],11 mm
same,diameter of the inhibition zone (DIZ),[30],13 mm
same,GI50,[31],3.16 µM
same,CC50,[31]; [34],45.7 µM
same,TGI,[31]; read-out: pTGI (converted),11.5 µM
same,GI50,[32],3.8 µM
same,LC50,[32],38 µM
same,TGI,[32]; read-out: pTGI (converted),12.9 µM
same,GI50,[33],2.09 µM
same,CC50,[33]; [34],12.9 µM
same,TGI,[33]; read-out: pTGI (converted),4.79 µM
